Test results from ChEMBL document CHEMBL1127471, “Tricyclic analogues of acyclovir and ganciclovir. Influence of substituents in the heterocyclic moiety on the antiviral activity” (1994).
Converted amounts (≈) assume the structure as drawn.

Tests used:
Format in all cases: functional
[1] = tested on: Cytomegalovirus; assay: The minimum inhibitory concentration was measured on HEL cells against Cytomegalovirus virus (Davis strain); conditions: Human betaherpesvirus 5
Method in brief: (§1)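 Antiviral endpoint was the concentration reducing virus plaque formation by 50% in HEL cell cultures. Values are means of two to six independent determinations.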

[2] = tested on: HEL; assay: The […] was measured on HEL cells in cell growth; conditions: Homo sapiens
[3] = tested on: Vaccinia virus; assay: The minimum inhibitory concentration was measured on E6SM cells against Vaccinia virus; conditions: Orthopoxvirus vaccinia
Method in brief: (§2)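 Antiviral endpoint was the concentration reducing virus-induced cytopathicity by 50% in […] cell cultures. Values are means of two to six independent determinations.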

[4] = tested on: E6SM; assay: The minimum inhibitory concentration was measured on E6SM cells for morphological alteration; conditions: Homo sapiens
Method in brief: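 In uninfected E6SM cells, the value is the concentration giving a microscopically detectable change in normal cell morphology. Values are means of two to six independent determinations.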

[5] = The minimum inhibitory concentration was measured against Herpes simplex virus type 1 (KOS strain) on E6SM cells; conditions: Human alphaherpesvirus 1; method in brief: as §2
[6] = tested on: Human alphaherpesvirus 3; assay: The minimum inhibitory concentration was measured on HEL cells against Varicella zoster virus (OKA strain); conditions: Human alphaherpesvirus 3, oka; method in brief: as §1
[7] = The minimum inhibitory concentration was measured on E6SM cells against Herpes simplex virus type 1 (McIntyre strain); conditions: Human alphaherpesvirus 1; method in brief: as §2
[8] = tested on: Human alphaherpesvirus 1; assay: The minimum inhibitory concentration was measured on E6SM cells against TK-Herpes simplex virus type 1 (B2006 strain); method in brief: as §2
[9] = tested on: Human betaherpesvirus 5; assay: The minimum inhibitory concentration was measured on HEL cells against Cytomegalovirus virus (AD-169 strain); method in brief: as §1
[10] = tested on: Human alphaherpesvirus 1; assay: The minimum inhibitory concentration was measured on E6SM cells against TK+/TK-Herpes simplex virus type 1 (VMW1837 strain); method in brief: as §2
[11] = tested on: Human alphaherpesvirus 3; assay: The minimum inhibitory concentration was measured on HEL cells against TK-Varicella zoster virus (YS-R strain); conditions: Human alphaherpesvirus 3, ys-r; method in brief: as §1
[12] = tested on: Human alphaherpesvirus 3; assay: The minimum inhibitory concentration was measured on HEL cells against TK-Varicella zoster virus (07/1 strain); method in brief: as §1
[13] = tested on: Human alphaherpesvirus 1; assay: The minimum inhibitory concentration was measured on E6SM cells against Herpes simplex virus type 1 (F strain); method in brief: as §2
[14] = tested on: Human alphaherpesvirus 3; assay: The minimum inhibitory concentration was measured on HEL cells against Varicella zoster virus (YS strain); method in brief: as §1
[15] = tested on: HEL; assay: The minimum inhibitory concentration was measured on HEL cells against Cytomegalovirus virus (Davis strain); (<100>40); conditions: Homo sapiens; method in brief: as §1
[16] = tested on: HEL; assay: The minimum inhibitory concentration was measured on HEL cells against Cytomegalovirus virus (AD-169 strain); (<100>40); conditions: Homo sapiens; method in brief: as §1
[17] = tested on: HEL; assay: The minimum inhibitory concentration was measured on HEL cells against Cytomegalovirus virus (AD-169 strain); (<400>100); conditions: Homo sapiens; method in brief: as §1
[18] = tested on: HEL; assay: The minimum inhibitory concentration was measured on E6SM cells against Vesicular stomatitis virus; conditions: Homo sapiens; method in brief: as §2
[19] = tested on: HEL; assay: The minimum inhibitory concentration was measured on HEL cells against Cytomegalovirus virus (Davis strain); (<400>100); conditions: Homo sapiens; method in brief: as §1

SMILES | MIC [1] [µg/mL] | MIC [2] [µg/mL] | MIC [3] [µg/mL] | MIC [4] [µg/mL] | MIC [5] [µg/mL] | MIC [6] [µg/mL] | MIC [7] [µg/mL] | MIC [8] [µg/mL] | MIC [9] [µg/mL] | MIC [10] [µg/mL] | MIC [11] [µg/mL] | MIC [12] [µg/mL] | MIC [13] [µg/mL] | MIC [14] [µg/mL] | MIC [15] [µg/mL] | MIC [16] [µg/mL] | MIC [17] [µg/mL] | MIC [18] [µg/mL] | MIC [19] [µg/mL]
Cc1cnc2nc3c(c(O)n12)NCN3COCCO | > 50 | > 200 | > 150 | > 100 | 2.1 (≈ 7.92 µM) | > 50 | 0.5 (≈ 1.88 µM) | > 50 | > 50 | > 120 | > 50 | > 50 | 0.1 (≈ 0.377 µM) | > 50 |  |  |  |  | 
OCCOCN1CNc2c1nc1nc(-c3ccc(Br)cc3)cn1c2O |  | > 200 | > 70 | ≥ 70 | 0.6 (≈ 1.48 µM) | 1 (≈ 2.46 µM) | 0.2 (≈ 0.492 µM) |  |  | > 70 | 230 (≈ 566 µM) | 125 (≈ 308 µM) | 2 (≈ 4.92 µM) | 4 (≈ 9.85 µM) | > 40 | > 40 |  |  | 
CC(C)(C)c1cn2c(O)c3c(nc2n1)N(COCCO)CN3 |  | 167 (≈ 543 µM) | > 250 | > 250 | 4.5 (≈ 14.6 µM) | 1 (≈ 3.25 µM) | 2 (≈ 6.51 µM) |  |  | > 125 | 127 (≈ 413 µM) | 40 (≈ 130 µM) | 4 (≈ 13 µM) | 2.2 (≈ 7.16 µM) |  |  | > 100 | > 125 | > 100
Cc1cn2c(O)c3c(nc2n1)N(COC(CO)CO)CN3 | > 50 | > 200 | > 175 | > 175 | 0.015 (≈ 0.0508 µM) | 1 (≈ 3.39 µM) | 0.02 (≈ 0.0677 µM) | 31 (≈ 105 µM) | > 50 | 1.6 (≈ 5.42 µM) | 15 (≈ 50.8 µM) | 15 (≈ 50.8 µM) | 0.005 (≈ 0.0169 µM) | 12 (≈ 40.6 µM) |  |  |  |  | 
CC(C)(C)c1cn2c(O)c3c(nc2n1)N(COC(CO)CO)CN3 | > 50 | > 200 | > 135 | > 175 | 0.035 (≈ 0.104 µM) | 5 (≈ 14.8 µM) | 0.1 (≈ 0.296 µM) | > 70 | > 50 | 0.7 (≈ 2.07 µM) | 50 (≈ 148 µM) | 50 (≈ 148 µM) | 0.1 (≈ 0.296 µM) | > 20 |  |  |  |  | 
Cc1cn2c(O)c3c(nc2n1)N(COCCO)C(Br)N3 (centres undefined) |  | > 200 | > 250 | > 250 | 95 (≈ 276 µM) | 215 (≈ 625 µM) | 150 (≈ 436 µM) |  |  | > 125 | 185 (≈ 538 µM) | 180 (≈ 523 µM) | 150 (≈ 436 µM) | 220 (≈ 639 µM) |  |  | > 100 |  | > 100
OCCOCN1CNc2c1nc1nc(-c3ccccc3)cn1c2O | 166 (≈ 507 µM) | 45 (≈ 137 µM) | > 100 | > 100 | 0.4 (≈ 1.22 µM) | 1.3 (≈ 3.97 µM) | 0.2 (≈ 0.611 µM) |  |  | > 70 | 67 (≈ 205 µM) | 67 (≈ 205 µM) | 0.7 (≈ 2.14 µM) | 1.4 (≈ 4.28 µM) |  |  | > 100 |  | 
OCC(CO)OCN1CNc2c1nc1nc(-c3ccccc3)cn1c2O | 7 (≈ 19.6 µM) | > 200 | > 90 | > 175 | 0.02 (≈ 0.056 µM) | 0.4 (≈ 1.12 µM) | 0.005 (≈ 0.014 µM) | > 30 | 20 (≈ 56 µM) | 0.5 (≈ 1.4 µM) | 1 (≈ 2.8 µM) | 3 (≈ 8.39 µM) | 0.005 (≈ 0.014 µM) | 3 (≈ 8.39 µM) |  |  |  |  | 
